# Assay results as given in PubChem BioAssay AID463191 (Sanford-Burnham Center for Chemical Genomics, 2010).
# pIC50: −log10 of the molar value. Calls of active or inactive are those of the source.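 The calls were made as follows: active = compounds whose mean IC50 across repeat dose response tests falls below a set limit; inactive = the rest.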
# Tested on: AML12 mouse hepatocytes, BODIPY lipid droplet imaging
# Assay: hepatocyte lipid droplet accumulation inhibitors, dose response, imaging, AML12 mouse hepatocytes, high-content (AID 463191)
# Conditions: cells loaded with 100 µM oleic acid
# Outline: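 System – AML12 mouse hepatocyte cell line, lipid droplet imaging · Reagent – oleic acid at 100 µM final for lipid loading · Compound dosing – 7 doses, 0.5–32 µM, 0.32% DMSO · Schedule – cells grown about 20 h at 37 °C, then overnight compound exposure · Read-out – IC50 from per-cell lipid droplet intensity · Replication – duplicate points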
Compound,IC50,pIC50
Cc1cccc(NC(=O)CSc2nnc(C)c(=O)n2N)c1,6650 nM (inactive),
COc1ccc(CNC(=O)CN2C(=O)NC(C)(c3cccc4ccccc34)C2=O)cc1OC (centres undefined),,5.63
CCOc1ccc(CCNC(=O)CCc2nnc3ccc(N4CCCC4)nn23)cc1OCC,,5.74
O=C(Nc1nc(-c2ccc(-c3ccccc3)cc2)cs1)C1CCCO1 (centres undefined),,5.65
COc1ccc(C(C(=O)NC(C)(C)C)N(Cc2ccccc2)C(=O)CCC(=O)Nc2cc(C)on2)cc1 (centres undefined),8980 nM (inactive),
CCOc1ccc2nc(-c3ccccc3)nc(SCC(=O)Nc3ncc(C)s3)c2c1,,> 6.30
COc1cccc(C(=O)NC2CCCc3c2cnn3-c2cc(C)cc(C)c2)c1 (centres undefined),,5.69
CCC(C)(C)NC(=O)C(c1ccc(OC)cc1)N(Cc1cccs1)C(=O)CCC(=O)Nc1cc(C)on1 (centres undefined),,5.65
CCc1ccc(NC(=O)CSc2nc3ccccc3nc2N2CCCC2)cc1,,5.71
CCOc1ccc(CCNC(=O)CCc2nnc3ccc(N4CCCCC4)nn23)cc1OCC,,6.24
CCOc1ncccc1C(=O)OC(C)C(=O)Nc1ccc(CC)cc1 (centres undefined),,5.58
CCOc1ccccc1Nc1nnc(SCC(=O)Nc2nc(-c3ccc(OC)cc3)cs2)s1,,5.99
CCOc1ccc(C(=O)NCC(=O)NC(C)CCc2ccccc2)cc1OCC (centres undefined),,6.07
CCCc1cc(N2CCOCC2)n2nc(C)c(-c3ccccc3)c2n1,,> 6.30
Cc1cc(C(=O)NC2CCCc3c2cnn3-c2ccc(C)c(C)c2)nc(C)n1 (centres undefined),,5.55
COc1ccc(Cl)cc1NC(=O)CN(C)C(=O)CCCc1c[nH]c2ccccc12,,5.64
CCC(C)(C)NC(=O)C(c1ccc(OC)cc1)N(CC1CCCO1)C(=O)CCC(=O)Nc1cc(C)on1 (centres undefined),,5.46
CC(C)c1ccc(NC(=O)CSc2nc3ccccc3nc2N2CCCC2)cc1,,5.68
Cc1sc(NC(=O)Cc2ccc3c(c2)OCO3)nc1-c1ccc2c(c1)CCN2C(=O)c1ccccc1F,,5.75
CCNC(=S)N1CCc2cc(OC)c(OC)cc2C1COc1ccccc1OC (centres undefined),,5.42
c1ccc(-c2csc(NNC3=NCCCCC3)n2)cc1,,6.15
CCc1c(C#N)c(SCCC(=O)Nc2cccc(OC)c2)nc2c1C(=O)CC(C)(C)C2,,5.85
CCOc1ccc(CCNC(=O)CSc2cc(=O)n(C)c3cc(Cl)ccc23)cc1OCC,,6.15
CCOc1cc2c(cc1OCC)C(c1ccc(OC)cc1)N(c1ccccc1)C(=O)C2 (centres undefined),> 32000 nM (inactive),
COc1ccc2c(c1)c(CC(=O)Nc1ccc(C(C)=O)cc1)c(C)n2C(=O)c1ccc(Cl)cc1,,5.54

Compound,IC50,pIC50
CCN(CC)c1ccc(NC(=O)CCc2nnc3ccc(N4CCCC4)nn23)c(C)c1,,5.63
CCOc1ccc(CCNC(=O)CCNC(=O)c2ccccc2Cl)cc1OCC,5880 nM (inactive),
O=C(CSCC(=O)N1CCCc2ccccc21)Nc1nc(-c2ccccc2)cs1,,5.37
CCOc1ccc(CCNC(=O)CN2CCN(Cc3ccccc3C)C2=O)cc1OCC,,6.03
COc1ccc(C(=O)OCC(=O)NC(C)CCc2ccccc2)cc1OC (centres undefined),11700 nM (inactive),
COc1ccc(CCNC(=O)c2cc(-c3ccccc3)c(N3CCOCC3)s2)c(OC)c1OC,,> 6.30
CCOc1ccc(C(=O)OCC(=O)Nc2cc(C)on2)cc1OCC,,5.74
CCOc1ccc(CCNC(=O)CS(=O)Cc2nc(-c3ccc(OC)cc3)oc2C)cc1OCC (centres undefined),,5.68
CCOc1ccc(CCNC(=O)COc2cc(=O)n(C)c3ccccc23)cc1OCC,,5.40
Cc1ccc(-n2nc3c(=O)n(CC(=O)NC(C)CCc4ccccc4)nc(C)c3c2C)cc1 (centres undefined),,6.24
C=CCOc1ccc(-c2nc3c(c(=O)[nH]c(=O)n3Cc3ccccc3)n2CCCOC)cc1,,5.53
Cc1ccc(-n2nc3c(=O)n(CC(=O)NCCCc4ccccc4)nc(C)c3c2C)cc1,,5.37
Cc1cccc(NC(=O)CSc2nc3ccccc3nc2N2CCCC2)c1,5070 nM (inactive),
CCOc1ccc(CCNC(=O)Cn2nc(C)c3c(C)n(-c4ccccc4)nc3c2=O)cc1OCC,,> 6.30
COc1ccc(OC)c(CCNC(=O)C(C)n2nc(C)c3c(C)n(-c4ccc(C)cc4)nc3c2=O)c1 (centres undefined),,5.80
CCOc1ccc(CCNC(=O)CCc2nc(-c3ccc(OC)cc3)no2)cc1OCC,,6.11
FC(F)Oc1ccc(-c2csc(NNC3=NCCCCC3)n2)cc1,,6.04
CCC(C)(C)NC(=O)C(c1sccc1C)N(Cc1ccco1)C(=O)c1csnn1 (centres undefined),11900 nM (inactive),
CCOc1ccc(CCNC(=O)COC(=O)c2cccnc2OCC)cc1OCC,,5.64
COc1ccccc1NS(=O)(=O)c1ccc(N/N=C/c2c(C)nn(-c3ccccc3)c2N2CCCC2)c([N+](=O)[O-])c1,,> 6.30
CCOc1ccc(CCNC(=O)Nc2cccc(OC)c2)cc1OCC,,> 6.30
COc1ccc(C(C(=O)NC(C)(C)C)N(Cc2ccc(C)cc2)C(=O)CCC(=O)Nc2cc(C)on2)cc1 (centres undefined),,5.64
CC1=C(C(=O)NC2CCCc3c2cnn3-c2cccc(C)c2C)OCCO1 (centres undefined),11800 nM (inactive),
COC(=O)/C(=C\c1ccc2c(c1)c1ccccc1n2C)NC(=O)c1ccccc1,,5.48
CCOc1ccc(CN(C)C(=O)CNC(=O)Cc2cccc3ccccc23)cc1,,6.25

Compound,IC50,pIC50
CCOc1cc(CNC(=O)CCCn2c(=O)c3cccn3c3cccnc32)cc(OCC)c1OCC,,6.27
COc1ccc(C(=O)OCC(=O)NC(C)CCc2ccccc2)c(OC)c1 (centres undefined),10600 nM (inactive),
COc1ccc(C2(c3ccc(OC)cc3)NC(=O)N(CC(=O)Nc3ccccc3C)C2=O)cc1,,5.82
CCOc1ccc(-c2csc(NNC3=NCCCCC3)n2)cc1,,5.91
CCCCN(C(=O)CCC(=O)Nc1cc(C)on1)C(C(=O)NC1CCCC1)c1ccc(OCC)cc1 (centres undefined),,5.39
Cc1ccc(-n2nc3c(=O)n(C(C)C(=O)NCCC4=CCCCC4)nc(C)c3c2C)cc1 (centres undefined),,5.41
CCn1cc(CCCC(=O)NCc2cccc(OC)c2)c2ccccc21,6430 nM (inactive),
Cc1ccc(-n2nc3c(=O)n(C(C)C(=O)NCCc4cccs4)nc(C)c3c2C)cc1 (centres undefined),,5.49
CCCCc1ccc(NC(=O)CSc2nnc(C)c(=O)n2N)cc1,,5.90
COC(=O)/C(=C/c1ccc2c(c1)c1ccccc1n2C)NC(=O)c1ccccc1,,5.37
CC(Sc1nnc(Nc2ccccc2)s1)C(=O)Nc1nc(-c2ccccc2)cs1 (centres undefined),5770 nM (inactive),
CCOc1cc2c(cc1OCC)C(c1ccccc1OC)OC(=O)C2 (centres undefined),> 32000 nM (inactive),
CCOc1ccc(CCNC(=O)CS(=O)Cc2nc(-c3ccccc3C)oc2C)cc1OCC (centres undefined),5360 nM (inactive),
CCOc1ccccc1NC(=O)CCCNC(=O)Cn1cnc2sc(C)c(C)c2c1=O,7090 nM (inactive),
COc1ccc(NC(=O)CN2C(=O)NC(c3ccccc3)(c3ccccc3)C2=O)cc1OC,,5.80
COc1ccc(NC(=O)CSc2nc3ccccc3nc2N2CCCC2)cc1Cl,,5.55
COc1ccc(NC(=O)CSc2nc3ccccc3nc2N2CCCCC2)cc1,,5.93
COc1ccc(C(C(=O)NC(C)(C)C)N(Cc2ccco2)C(=O)CCC(=O)Nc2cc(C)on2)cc1 (centres undefined),,5.32
CCOc1ccc(CN(C)C(=O)CNC(=O)c2ccc(Br)o2)cc1OC,,5.41
CCOc1ccc(C(C)NC(=O)Cc2ccccc2)cc1OCC (centres undefined),> 32000 nM (inactive),
CCOc1ccc(CCNC(=O)Nc2ccccc2C)cc1OCC,,5.69
CCOc1ccc(CCNC(=O)Cn2ncn3nc(-c4ccc(OC)cc4)cc3c2=O)cc1OCC,,> 6.30
COc1ncccc1C(=O)NC1CCCc2c1cnn2-c1ccc(C)c(C)c1 (centres undefined),,5.46
COc1ccc(NC(=O)[C@H](C)NC(=O)[C@@H]2Cc3ccccc3CN2C(=O)OC(C)(C)C)cc1,7120 nM (inactive),
COc1ccc(C2(c3ccc(OC)cc3)NC(=O)N(CC(=O)Nc3ccc(OC)c(OC)c3)C2=O)cc1,6860 nM (inactive),

Compound,IC50,pIC50
CCCCn1c(=O)[nH]c(=O)c2c1nc(-c1ccc(-c3ccccc3)cc1)n2C,9970 nM (inactive),
COc1ccc(CCNC(=O)CN2C(=O)c3cccc4cccc(c34)C2=O)cc1OC,5770 nM (inactive),
CCN(CC(=O)Nc1c(F)cccc1F)C(=O)CCCc1c[nH]c2ccccc12,,5.72
COc1ccc(CCNC(=O)c2cc3c(F)cccc3s2)cc1OC,5420 nM (inactive),
CCOc1ccc(CCNC(=O)c2nnc(Cc3ccc(F)cc3)o2)cc1OCC,,5.80
CCOc1ccc(CCNC(=O)CN2C(=O)NC(CCSC)C2=O)cc1OCC (centres undefined),,5.90
CC(=O)c1cccc(N=Nc2c(-c3ccccc3)[nH]n(-c3ccccc3)c2=O)c1,,6.20
Cc1ccc(CNC(=O)c2ccc(N3CCC4(CC3)CC(c3ccccc3)=NO4)c(NC(=O)c3ccc(Br)cc3)c2)cc1,,> 6.30
CCOc1ccc(CCNC(=O)COC(=O)c2cc(OC)c(OC)c(OC)c2)cc1OCC,,6.25
COc1cccc(NC(=O)CSc2nc3ccccc3nc2N2CCCC2)c1,5260 nM (inactive),
CCOC(=O)c1ccc(NC(=O)CSc2nc3c(c(=O)n2-c2ccccc2OC)SCC3)cc1,,5.74
Cc1cc(C(=O)OC(C)C(=O)Nc2nc(-c3ccccc3)cs2)c(C)o1 (centres undefined),,6.12
CCCCCCn1c(N2CCN(c3ccccc3)CC2)nc2c1c(=O)[nH]c(=O)n2C,,5.61
CCOC(=O)c1ccc(S(=O)(=O)NCC(c2ccc(N(C)C)cc2)c2c[nH]c3ccccc23)cc1 (centres undefined),,6.03
CC(=O)Nc1ccc(-c2csc(NC(=O)Cc3ccccc3F)n2)cc1,5100 nM (inactive),
O=C(NC1CCCc2c1cnn2-c1ccccc1F)c1ccccn1 (centres undefined),> 32000 nM (inactive),
CCCCCn1c(N)c(-c2nc3ccccc3s2)c2c([N+](=O)[O-])nn(CC)c(=O)c21,7460 nM (inactive),
COc1ccc(-c2csc(NC(=O)c3ccc(OCC(=O)N4CCOCC4)c(OC)c3)n2)cc1,,6.11
CCOc1ccc(CCNC(=O)CS(=O)Cc2nc(-c3ccc(OC)c(OC)c3)oc2C)cc1OCC (centres undefined),7640 nM (inactive),
CCOc1ccc(CCNC(=O)CCC(=O)N2CCSc3ccccc32)cc1OCC,,> 6.30
O=C(NC1CCCc2c1cnn2-c1cc(F)cc(F)c1)c1ccccn1 (centres undefined),,5.81
CCOc1ccc(CCNC(=O)C2CC(=O)N(Cc3ccc(OC)cc3)C2)cc1OCC (centres undefined),,5.42
CCOc1ccc(CCNC(=O)c2ccc3ccccc3n2)cc1OCC,,5.88
CCOc1ccc(CCNC(=O)c2cccs2)cc1OCC,,5.63
